For orientation: inhibition means the drop in the measured response relative to a control, in per cent.

The record followed here is PubChem BioAssay AID1496 (Sanford-Burnham Center for Chemical Genomics, 2009).

Molecules are shown by their SMILES. In all, about 220,000 compounds went through this assay and about 990 (0.45%) were called active. This excerpt belongs to a sample that is enriched for actives. A number with no mark means an inactive call.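 Rule for the calls: active = inhibition over about 50% at 20 µM in the single-dose screen (limit read from the data); inactive = the rest.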

Runt-related transcription factor 1 (Homo sapiens) + Core-binding factor subunit beta (Homo sapiens), sequence (Q01196 whole entry, looked up, the tested form may be a part): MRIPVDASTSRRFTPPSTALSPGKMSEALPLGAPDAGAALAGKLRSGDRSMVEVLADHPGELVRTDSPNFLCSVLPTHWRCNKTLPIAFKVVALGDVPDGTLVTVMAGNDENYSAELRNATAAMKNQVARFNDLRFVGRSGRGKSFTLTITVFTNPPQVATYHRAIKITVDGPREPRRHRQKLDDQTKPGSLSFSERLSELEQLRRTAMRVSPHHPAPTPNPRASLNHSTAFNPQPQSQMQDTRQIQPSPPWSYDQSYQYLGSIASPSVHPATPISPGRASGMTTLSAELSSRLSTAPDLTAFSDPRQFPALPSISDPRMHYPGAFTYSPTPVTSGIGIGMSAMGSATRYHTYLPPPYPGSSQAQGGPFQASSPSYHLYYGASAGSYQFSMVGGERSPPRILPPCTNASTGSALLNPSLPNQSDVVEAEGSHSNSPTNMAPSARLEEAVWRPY
Runt-related transcription factor 1 (Homo sapiens) + Core-binding factor subunit beta (Homo sapiens), sequence (Q13951 whole entry, looked up, the tested form may be a part): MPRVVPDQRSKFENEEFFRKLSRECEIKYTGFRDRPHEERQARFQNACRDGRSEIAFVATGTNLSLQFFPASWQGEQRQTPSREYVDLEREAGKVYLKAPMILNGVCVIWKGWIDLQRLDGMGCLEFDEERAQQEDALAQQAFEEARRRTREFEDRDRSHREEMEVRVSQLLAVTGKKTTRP

The assay addresses Runt-related transcription factor 1 (Homo sapiens) + Core-binding factor subunit beta (Homo sapiens) (UniProt Q01196+Q13951). Briefly: inhibitors of RUNX1 Runt–CBFb binding, primary screen, biochemical, FRET, Cerulean-Runt, Venus-CBFb, uHTS (AID 1496).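 Note: 0% = DMSO wells and 100% = excess unlabeled CBFb competitor control.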 The following applies: Cerulean-Runt/Venus-CBFb FRET ratio 530/480, 1 h; at 20 µM; stronger effect = higher value. In short, it runs like this:
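Schedule: protein complex preformed 1 h, compound exposure 1 h, room temperature, dark; test system: Cerulean-labeled Runt domain protein; amount: 100 nM per protein; buffer or medium: Tris 50 mM pH 7.5, KCl, K2SO4, 0.01% BSA; read-out: loss of energy transfer signal; detection: FRET fluorescence; controls: 5 µM unlabeled CBFb as full-inhibition high control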
With `O=c1cc(CN2CCN(S(=O)(=O)/C=C/c3ccccc3)CC2)c2ccc(O)cc2o1`, the inhibition is 74.1% (active).
The result for `O=C(Nc1ccc(Cl)cc1)Nc1ccc(C(=O)N2CCOCC2)cc1` reads -0.4%; that for `COc1ccc(N2CCN(C(=O)CSc3nc4cc(OC)c(OC)cc4cc3C#N)CC2)cc1`, 12.5%; that for `S=C(NNC(=S)NC1CC2CCC1C2)NC1CC2C=CC1C2` (configuration not stated), 11.8%.
As for `Cc1noc(C)c1-c1nc(CSc2ccc(Cl)cc2)no1`, the inhibition was 0.4%.
The result for `CCCNC(=O)c1c(N)n(-c2ccc(S(N)(=O)=O)cc2)c2nc3ccccc3nc12` reads 33%.
For `S=C(c1ccc(-c2ccccc2)o1)N1CCCCC1`, the inhibition was 21%.
As for `COc1c(O)ccc2c1CN1CCc3cc4c(cc3C1C2)OCO4` (configuration not stated), the inhibition is 66.6% (active).
With `CC(C)(C)c1nnc(NC(=O)C2c3ccccc3Oc3ccccc32)s1`, the inhibition is 21%.
Turning to `C#CCOCCOCCOCCNc1nc(N2CCN(C(=O)[C@H](CCC(=O)O)n3cc(C(N)CO)nn3)CC2)nc(N2CCN(C(=O)[C@H](CCCCN)n3cc(C(N)[C@H](C)CC)nn3)CC2)n1` (some centres not stated), the inhibition is 0.2%.
With `COC(=O)c1ccccc1N=Nc1c(C)[nH][nH]c1=O` the figure was -3.8%; with `Cc1ccc(-c2nc3ccccc3[nH]c2=O)cc1`, 1.4%.
With `COc1ccc(CCn2c(=N)c(C(=O)NCc3ccco3)cc3c(=O)n4cccc(C)c4nc32)cc1` the figure was 107% (active).
With `CCCC(=O)N1c2ccccc2NC2=C(C(=O)CCC2)C1c1ccc(F)cc1` (configuration not stated) the figure was -0.4%; with `CCNc1nc(NCC)nc(N/N=C/c2ccc(O)c(OC)c2)n1`, 10%; with `COc1ccc(CCNC(=O)Cn2c(=O)n(CC3CCCO3)c(=O)c3ccccc32)cc1OC` (configuration not stated), -0.8%.
`CCOc1cccc(/C=N/N2C(=O)CSC2=S)c1O`: the inhibition was 51.1% (active).
The result for `Fc1ccc(COc2ccc(-c3nnco3)cc2)cc1` reads -1.3%; that for `COCCNC(=S)N1CCN(C)CC1`, 0.5%; that for `CCCS(=O)(=O)N1CCCC(C(=O)NCc2ccco2)C1` (configuration not stated), 71.8% (active).
With `O=c1[nH]c2ccccc2n2c(-c3ccccc3)nnc12` the figure was 53% (active); with `CCCN(c1ccc(C)cc1)c1nc(=O)c2cccnc2s1`, 0.8%.
The result for `CSc1nnc(-c2ccncc2)n1CCCN1CCCC1=O` reads -5.5%; that for `Nc1nc(NCC2CCCO2)nc(Nc2ccccc2F)c1[N+](=O)[O-]` (configuration not stated), -3.8%.
With `COc1ccc(/C=C2\N=C3CCCN3C2=O)cc1`, the inhibition was 1.1%.
For the compound `NC(=O)COc1ccc2c3c(c(=O)oc2c1)CCCCC3`, the inhibition is 1.7%.
With `CC(C)(C)c1ccc(C(=O)NCCn2c(N)c(C#N)c3nc4ccccc4nc32)cc1` the figure was 72.8% (active).
The result for `CCc1nc(NCCO)c(C#N)c2c1CCCC2` reads -0.2%; that for `CCc1cccc2c(C=C(C#N)C#N)cn(CC(=O)N3CCCCC3)c12`, 91.4% (active); that for `COc1cccc2c(=O)n(CC(=O)N3CCCCCC3)ccc12`, 0.5%.
The result for `COc1ccc(CCNC(=O)CCn2c(=O)c3ccccc3n(CC(=O)NCC3CCCO3)c2=O)cc1OC` (configuration not stated) reads -1.8%.
`Cn1nnc(NC(=S)NC(=O)c2ccccc2)n1`: the inhibition was 10.1%.
Turning to `O=C(/C=C/c1ccc2c(c1)OCCO2)c1ccc(O)cc1`, the inhibition was -2.3%.
Turning to `COC(=O)C1=C(C)OC(N)=C(C#N)C1c1cc(OC)ccc1OC` (configuration not stated), the inhibition is -2.5%.
The result for `COc1ccc2nc(N3CCCC(O)C3)c(C#N)cc2c1` (configuration not stated) reads 81.1% (active); that for `CC(=O)Nc1nc2c(s1)C(=O)NCC(C)(C)C2`, 1%.
With `Cc1c(CCC(=O)O)c(=O)oc2cc3occ(-c4ccccc4)c3cc12`, the inhibition is -3.4%.
The result for `COC(=O)c1ccc(C(=O)OC)c(NC(=S)N2CCCCC2)c1` reads 54% (active).
Take `O=C(O)c1ccccc1C(=O)Nc1ccccc1[N+](=O)[O-]`: the inhibition was -1.2%.
Regarding `CCOc1ccc2nc(N3CCCN(C(=O)Nc4ccccc4C)CC3)c(C#N)cc2c1`, the inhibition was 29.2%.
With `COc1ccc(OC(C)C(=O)NCCc2nc3ccccc3[nH]2)cc1` (configuration not stated) the figure was -0.9%; with `C=CCSc1nnc(NC(=O)c2ccc(NC(C)=O)cc2)s1`, 0%.
The result for `O=C(NNS(=O)(=O)c1ccccc1)c1cnn(-c2ccc(Cl)cc2)c1C(F)(F)F` reads 1.6%; that for `Cc1cc(F)ccc1S(=O)(=O)Nc1ncnc2scc(-c3ccc(F)cc3)c12`, 66.8% (active); that for `CCOC(=O)c1c(NC(=S)Nc2ccccc2)sc2c1CCN(C)C2`, 66.5% (active).
Consider `O=C1c2ccccc2S(=O)(=O)N1CC(O)Cn1c2ccccc2c2ccccc21` (configuration not stated), for which the inhibition was -0.7%.
As for `COc1ccc(C2C(C#N)=C(N)Oc3cc(N)ccc32)cc1OC` (configuration not stated), the inhibition was 77.7% (active).
The result for `COC(=O)Cc1cc(=O)oc2c(C)c(O)ccc12` reads 19.3%; that for `CC(C)Sc1nnc([C@H](Cc2ccccc2)NC(=O)OC(C)(C)C)o1`, 4.8%; that for `CCOc1ccccc1C1C(C(=O)OC)=CN(C)C=C1C(=O)OC`, 9.9%.
With `Nc1c(Cl)cc(S(N)(=O)=O)cc1S(N)(=O)=O`, the inhibition was 0%.
As for `O=C(Cn1c(-c2ccccn2)nc2ccccc21)NCCN1CCOCC1`, the inhibition is 0.6%.
With `CCCCCCc1cc2cc(-c3nnc(-c4ccccc4)o3)c(=O)oc2cc1O` the figure was 84.6% (active); with `N#CC1=C(N)N(c2ccccc2)C2=C(C(=O)CCC2)C1c1ccccc1` (configuration not stated), 6.6%.
For `Cc1ccc(-n2c(=O)c(C#N)cc3c(=O)n4ccccc4nc32)cc1C`, the inhibition is 19.9%.
The result for `N#CC1=C(N)Oc2cc(O)ccc2C1C1CCCCC1` (configuration not stated) reads 50.9% (active).
Take `COc1ccc(S(=O)(=O)Nc2ccc3oc(C)c(C(C)=O)c3c2)cc1`: the inhibition is 0.3%.
In the case of `Cc1ccnc(N2C(=O)c3ccccc3C2Nc2ccc3c(c2)OCCO3)c1` (configuration not stated), the inhibition was 1.5%.
The result for `O=[N+]([O-])c1cccc(-c2nnc3c4ccccc4c4ccccc4n23)c1` reads 4.4%; that for `CCc1nc2sc3c(Cl)ncnc3c2c2c1CCCC2`, -0.7%; that for `CCc1ccnc(NS(=O)(=O)c2ccc3c(c2)OCCO3)c1`, 2.3%.
With `COCC(C)OC(=O)c1c(N)n(CCCN2CCOCC2)c2nc3ccccc3nc12` (configuration not stated), the inhibition was 67.9% (active).
As to `O=C(NCc1ccco1)C1CCCN(S(=O)(=O)c2ccccc2)C1` (configuration not stated), the inhibition was -0.1%.
On to `O=C(O)CCc1cccnc1`, for which the inhibition was -0.7%.
As to `CCn1c(=N)c(C(=O)NCCCOC)cc2c(=O)n3cccc(C)c3nc21`, the inhibition was 19.3%.
Consider `Cc1cc(C(=O)N2CCC(C(=O)O)CC2)c(C(F)(F)F)o1`, for which the inhibition is 0%.
Regarding `NCCCCCC(=O)N/N=C/c1ccc2nccnc2c1`, the inhibition is 0.4%.
Turning to `COc1cccc2sc(NNC(=O)c3nc4ccccc4s3)nc12`, the inhibition was 32.7%.
As for `Cn1c(C(=O)O)ccc1S(=O)(=O)N(Cc1ccccc1)Cc1ccccc1`, the inhibition was 0.9%.
With `O=C(O)c1ccccc1OCc1ccccc1Cl`, the inhibition is 2.6%.
Regarding `COC(=O)Cc1c(C)c2ccc(OCC(=O)NCc3ccc4c(c3)OCO4)cc2oc1=O`, the inhibition is -2.3%.
In the case of `Cc1cccn2c(=O)c3cc(C(=O)N4COCC4(C)C)n(C)c3nc12`, the inhibition is -1.7%.
With `N#CC1=C(N)OC2=C(C(=O)CCC2)C1C1CC=CCC1` (configuration not stated) the figure was -0.5%; with `Brc1ccc(CSc2ccc(-c3ccco3)nn2)cc1`, 53.3% (active).
The result for `CCOC(=O)C1=C(N)N2C(=O)C(C)SC2=C(C(=O)OCC)C1c1cc(OC)c(OC)c(OC)c1` (configuration not stated) reads -5%.
The result for `COCCCNC(=S)NC(=O)c1ccc([N+](=O)[O-])cc1` reads 4.5%; that for `CN(C)CCCn1c(N)c(C#N)c2nc(C#N)c(C#N)nc21`, 42.7%; that for `Cc1cccc(-n2c(N)c(C(=O)N3CCN(C)CC3)sc2=S)c1`, 55.8% (active).
Consider `COCc1[nH]nc2c1C(C1C=CCCC1)C(C#N)=C(N)O2` (configuration not stated), for which the inhibition was -0.2%.
The result for `CN1CCN(Cc2c(O)ccc3c2oc(=O)c2ccccc23)CC1` reads -1.7%; that for `CCC(=O)/C=C1\Sc2ccccc2N1CC`, 1.3%; that for `COC(=O)c1ccc(COc2cc([N+](=O)[O-])cc3cccnc23)cc1`, -0.8%.
With `O=C(CNCc1cccs1)Nc1cc(S(=O)(=O)N2CCCC2)ccc1Cl` the figure was 4.6%.
With `O=C(NC1CCCCC1)C1c2ccccc2C(=O)N1Cc1ccco1` (configuration not stated), the inhibition was 1.8%.
With `CCC(=O)c1ccc(OCC(=O)Nc2ccc3nc(C)sc3c2)cc1` the figure was 1.3%; with `COC(=O)c1noc(C)c1-c1ccnn1C(=O)c1ccc(Cl)cc1`, 0%.
On to `O=C1CSC(=S)N1/N=C/c1ccc(O)c([N+](=O)[O-])c1`, for which the inhibition is 26.4%.
With `Cc1onc(-c2c(Cl)cccc2Cl)c1C(=O)NNC(=O)c1c(-c2c(Cl)cccc2Cl)noc1C` the figure was 0.7%; with `O=C(Nc1nnc(CCN2CCCCC2)s1)c1cccc(Cl)c1`, 2.2%.
The result for `CCOC(=O)N1CCN(C(=O)c2cc3c(ccc4ccccc43)oc2=O)CC1` reads 2.5%; that for `CC(C)Cn1c(CCC(=O)O)ccc1-c1cccs1`, 65.6% (active).
Regarding `CCC(=O)Nc1c(S(=O)(=O)c2ccccc2)c2nc3ccccc3nc2n1Cc1ccccc1`, the inhibition is 78.8% (active).
As for `Cc1cc(Nc2ccc(Cl)cc2)nc(N2CCOCC2)n1`, the inhibition is 0.3%.
The result for `COc1cccc(C(=O)c2cc3ccc(O)cc3oc2=O)c1` reads 126% (active); that for `CCCC(=O)Nc1nnc(-c2ccccc2)o1`, 0.1%; that for `COc1ccc(Nc2cc(=O)n(-c3ccccc3)c3c2c(=O)n(C)c(=O)n3C)cc1`, -0.7%.
Take `Cc1ccc(-c2cn3cc(C)ccc3n2)cc1`: the inhibition was -4.5%.
